Experimental data taken from ChEMBL document CHEMBL1127034, “Synthesis, antiproliferative, and antiviral activity of 4-amino-1-(beta-D-ribofuranosyl)pyrrolo[2,3-d]pyridazin-7(6H)-one and related derivatives” (J Med Chem, 1993).

How the values were obtained:
[1] = test system: HFF; assay: Tested for cytotoxicity in human foreskin fibroblasts at time of HCMV plaque enumeration; type: functional, cell-based
Procedure, shortened: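 HFF cells (MEM/Earle's, 10% fetal bovine serum), uninfected cells within HCMV plaque-reduction wells. Drug cytopathology scored visually at 30-fold magnification on a 0-4+ scale on the day of staining for plaque enumeration. IC50 from regression against log concentration.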

[2] = test system: L1210; assay: Tested for in vitro cell growth inhibition of L1210 cells; No significant effect; type: functional, cell-based, Mus musculus
Procedure, shortened: (§1)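 L1210 cell number counted at 0, 48 and 96 h across a range of concentrations. Growth rate is the slope of semilog cell number vs time as percent of control (ratio of control to treated doubling time); the 48-96 h rate is used if growth slowed. IC50 halves growth rate. Top concentration 100 μM.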

[3] = test system: Human betaherpesvirus 5; assay: Tested for antiviral activity against human cytomegalovirus by plaque assay; type: functional, organism-based
Procedure, shortened: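 Towne strain HCMV (plaque-purified P0) on HFF monolayers. Inoculum about 50 PFU in 0.2 mL; compounds dissolved in the overlay medium. IC50 from linear regression of percent inhibition vs log concentration. Ganciclovir positive control; assay sets rejected if it deviated >1.5 SD from its mean response.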

[4] = test system: Human alphaherpesvirus 1; assay: Tested for antiviral activity against Herpes simplex virus type-1 using enzyme immunoassay
[5] = test system: Calu-1; assay: Tested for in vitro cell growth inhibition of CALU-1 cells; type: functional, cell-based; details: Homo sapiens
Procedure, shortened: (§2)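 Adherent tumor lines in RPMI 1640 + 5% fetal bovine serum (UMSCC-10A: MEM-5). Cells/well: UMSCC-10A, CALU-1, NCI-H1437 and HT-29 2000; NCI-H460 1000; DLD-1 1000; SW-620 7500. Compound added 1 day after plating. Sulforhodamine B readout on day 5 (NCI-H460 and SW-620: day 4). IC50 halves growth rate vs control. Top concentration 100 μM.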

[6] = test system: Human betaherpesvirus 5; assay: Tested for antiviral activity against human cytomegalovirus by yield reduction assay; type: functional
[7] = test system: NCI-H460; assay: Tested for in vitro cell growth inhibition of NCI-H460 cells; type: functional, cell-based; details: Homo sapiens; procedure, shortened: as §2
[8] = Tested for the inhibition of KB cell growth; type: functional, cell-based; details: Homo sapiens
Procedure, shortened: (§3)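 KB cells (MEM/Hank's, 5% fetal bovine serum). Growth measured spectrophotometrically after crystal violet staining 2 days after drug treatment. IC50 from linear regression of percent inhibition vs log concentration.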

[9] = test system: DLD-1; assay: Tested for in vitro cell growth inhibition of DLD-1 cells; type: functional, cell-based; details: Homo sapiens; procedure, shortened: as §2
[10] = organism: Homo sapiens; assay: Tested for in vitro cell growth inhibition of H.Ep. 2 cells; type: functional, cell-based; details: HEp-2
Procedure, shortened: (§4)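 H.Ep.2 cells grown in MEM/Earle's with 15% heat-inactivated calf serum, 5% CO2. 2000 cells/well plated in 5% calf serum; compound added 1 day later. […] Top concentration 100 μM.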

[11] = test system: HT-29; assay: Tested for in vitro cell growth inhibition of HT-29 cells; type: functional, cell-based; details: Homo sapiens; procedure, shortened: as §2
[12] = test system: L1210; assay: Tested for in vitro cell growth inhibition of L1210 cells; type: functional, cell-based; details: Mus musculus; procedure, shortened: as §1
[13] = test system: NCI-H417; assay: Tested for in vitro cell growth inhibition of NCI-N417 cells; type: functional, cell-based; details: Homo sapiens
[14] = Tested for in vitro cell growth inhibition of NCI-H146 cells; type: functional, cell-based; details: Homo sapiens
[15] = test system: SW-620; assay: Tested for in vitro cell growth inhibition of SW-620 cells; type: functional, cell-based; details: Homo sapiens; procedure, shortened: as §2
[16] = Tested for in vitro cell growth inhibition of UMSCC-10A cells; type: functional, cell-based; details: Homo sapiens; procedure, shortened: as §2
[17] = Tested for in vitro cell growth inhibition of NCI-H1437 cells; type: functional, cell-based; details: Homo sapiens; procedure, shortened: as §2
[18] = organism: Homo sapiens; assay: Tested for in vitro cell growth inhibition of H. Ep. 2 cells; No significant effect; type: functional, cell-based; procedure, shortened: as §4
[19] = organism: Homo sapiens; assay: Tested for in vitro cell growth inhibition of H.Ep. 2 cells; No significant effect; type: functional, cell-based; procedure, shortened: as §4
[20] = test system: NCI-H417; assay: Tested for in vitro cell growth inhibition of NCI-N417 cells; No significant effect; type: functional, cell-based, Homo sapiens
[21] = Tested for in vitro cell growth inhibition of NCI-H146 cells; No significant effect; type: functional, cell-based, Homo sapiens
[22] = test system: Calu-1; assay: Tested for in vitro cell growth inhibition of CALU-1 cells; No significant effect; type: functional, cell-based, Homo sapiens; procedure, shortened: as §2
[23] = Tested for in vitro cell growth inhibition of NCI-H1437; type: functional; details: Homo sapiens; procedure, shortened: as §2
[24] = test system: NCI-H460; assay: Tested for in vitro cell growth inhibition of NCI-H460; type: functional, cell-based; details: Homo sapiens; procedure, shortened: as §2
[25] = Tested for in vitro cell growth inhibition of […] cells; type: functional, cell-based; details: Homo sapiens; procedure, shortened: as §2
[26] = Tested for the inhibition against KB cell growth; type: functional, cell-based; details: Homo sapiens; procedure, shortened: as §3

SMILES	IC50 [1] [nM]	IC50 [3] [nM]	IC50 [4] [nM]	IC50 [5] [nM]	IC90 [6] [nM]	IC50 [8] [nM]	IC50 [12] [nM]	other results
O=c1[nH][nH]c(=O)c2c1ccn2[C@@H]1O[C@H](CO)[C@@H](O)[C@H]1O	> 100000	> 100000	> 100000					IC50 [2]: Not Active
Nc1nncc2c1c(Br)cn2C1O[C@H](CO)[C@@H](O)[C@H]1O (stereo partly specified)	100000	121000		11000	1400	12000		IC50 [7]: 11000 nM
Nc1ncnc2c1c(Br)cn2[C@@H]1O[C@H](CO)[C@@H](O)[C@H]1O	1200				3500	3000		
Nc1nc2c(ncn2COC(CO)CO)c(=O)[nH]1 [GANCICLOVIR]	> 100000	7700	3500		1800	> 100000		
Nc1nnc(O)c2c1c(I)cn2C1O[C@H](CO)[C@@H](O)[C@H]1O (stereo partly specified)	1000	400	4500	70	20	1200	80	IC50 [9]: 70 nM; IC50 [10]: 76 nM; IC50 [11]: 500 nM; IC50 [13]: 280 nM; IC50 [7]: 200 nM; IC50 [14]: 420 nM; IC50 [15]: 230 nM; IC50 [16]: 2500 nM; IC50 [17]: 130 nM
Nc1nncc2c1ccn2C1O[C@H](CO)[C@@H](O)[C@H]1O (stereo partly specified)	> 100000	> 100000	> 100000					IC50 [18]: Not Active; IC50 [2]: Not Active
Nc1nnc(O)c2c1ccn2[C@@H]1O[C@H](CO)[C@@H](O)[C@H]1O	> 100000	> 100000	90000				74000	IC50 [19]: Not Active; IC50 [20]: Not Active; IC50 [21]: Not Active; IC50 [22]: Not Active
Nc1n[nH]c(=O)c2c1c(Br)cn2[C@@H]1O[C@H](CO)[C@@H](O)[C@H]1O	2500	100	2000	230	40	< 1200	100	IC50 [10]: 200 nM; IC50 [23]: 500 nM; IC50 [24]: 500 nM; IC50 [25]: 1300 nM
Nc1nnc(O)c2c1c(Cl)cn2C1O[C@H](CO)[C@@H](O)[C@H]1O (stereo partly specified)	2100	200	6800		700	6100	230	
Nc1ncnc2c1ccn2[C@@H]1O[C@H](CO)[C@@H](O)[C@H]1O [TUBERCIDIN]							43	IC50 [26]: 1000 nM
